# Reference: paper PMC6044914 (ACS Omega, 2017)
# Where two headings read alike, the source gives them in different places.
# Key:
# [1] = rats; rapidly metabolized; cited from earlier work
# [2] = tested on: M. tuberculosis H37Rv (London Pride); test: microbe, parasite or virus in culture; assay type: cell-based, Mycobacterium tuberculosis; conditions: for MIC: Mycobacterium tuberculosis, H37RV; for activity against M. tuberculosis (in words): SAR discussion
# Vero cells = conditions: for TC50: African green monkey; for cytotoxicity (in words): Vero cells
# [3] = tested on: nonreplicating M. tuberculosis (nutrient starvation); conditions: previous work; cited from earlier work
# [4] = Pharmacokinetic profiling in the rat; assay type: in vivo; conditions: plasma; for bioavailability: oral; for AUC: po
# S. cerevisiae Y187 = test: Spectrum, MIC99 by serial dilution agar method; assay type: cell-based, Saccharomyces cerevisiae; conditions: for MIC: Saccharomyces cerevisiae, Y187, read-out: MIC (μM) Sa. cerevisiae
# Summary of the method: (§1)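 Serial-dilution agar MIC99 with test compound in the agar. Organisms were grown on different media: B. subtilis Marburg on nutrient agar, E. coli DH5α and S. aureus RN4220 on LB agar, M. smegmatis mc2155 on Middlebrook 7H10 + 10% v/v OADC, P. aeruginosa BAA 47 PA0 on tryptic soy agar, S. cerevisiae Y187 on YPD agar. Late-log culture was plated and incubated at 37 °C until large colonies formed on no-compound plates. MIC99 is the lowest concentration giving <1% growth.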
# P. aeruginosa BAA 47 PA0 = test: Spectrum, MIC99 by serial dilution agar method; assay type: cell-based; conditions: Pseudomonas aeruginosa, BAA47, read-out: MIC (μM) P. aeruginosa
# Summary of the method: as §1
# S. aureus RN4220 = test: Spectrum, MIC99 by serial dilution agar method; assay type: cell-based, Staphylococcus aureus; conditions: for MIC: Staphylococcus aureus, RN4220, read-out: MIC (μM) St. aureus
# Summary of the method: as §1
# [5] = tested on: replicating M. tuberculosis; test: Kill kinetics in replicating conditions; assay type: cell-based, Mycobacterium tuberculosis; conditions: for bactericidal activity against replicating M. tuberculosis (in words): aerobic conditions; for concentration at which bactericidal, replicating M. tuberculosis: bactericidal = at least 3 logs kill in 21 days
# E. coli DH5α = test: Spectrum, MIC99 by serial dilution agar method; assay type: cell-based; conditions: Escherichia coli, read-out: MIC (μM) E. coli
# Summary of the method: as §1
# B. subtilis Marburg = test: Spectrum, MIC99 by serial dilution agar method; assay type: cell-based; conditions: Bacillus subtilis, read-out: MIC (μM) B. subtilis
# Summary of the method: as §1
# M. smegmatis mc^2155 = test: Spectrum, MIC99 by serial dilution agar method; assay type: cell-based, Mycobacterium smegmatis
# Summary of the method: as §1
# [6] = tested on: nonreplicating M. tuberculosis (nutrient starvation); test: Kill kinetics under starvation; assay type: cell-based, Mycobacterium tuberculosis; conditions: for concentration at which bactericidal, nonreplicating M. tuberculosis: concentrations as low as
Compound,MIC ([2]; 120 h),TC50 (Vero cells),activity against M. tuberculosis (in words) [2],MIC [2],other results
"CC(=O)Oc1ccccc1C(=O)Nc1ncc([N+](=O)[O-])s1 [compound 1, 2-(5-Nitrothiazol-2-ylcarbamoyl)phenyl Acetate, reference compound]",14 µM,>20 µM,–,–,detection in plasma or urine [1]: not detectable; MIC ([2]; read-out: minimum inhibitory concentration (MIC)): 14 µM; activity against nonreplicating or persistent M. tuberculosis (in words) [3]: good activity
"O=C(Nc1ncc([N+](=O)[O-])s1)c1ccccc1O [compound 2, 2-Hydroxy-N-(5-nitrothiazol-2-yl)benzamide, reference compound]",20 µM,>20 µM,–,–,Vd [4]: 0.698 ± 0.327 L/kg; clearance [4]: 57.5 ± 3.3 mL/min/kg; bioavailability [4]: 5.8 ± 0.1%; AUC [4]: 167 ± 10 ng·h/mL
"O=C(Nc1ncc([N+](=O)[O-])s1)c1ccccc1 [compound 4, N-(5-nitrothiazol-2-yl)benzamide]",–,–,–,–,Vd [4]: 0.18 ± 0.006 L/kg; clearance [4]: 6.1 ± 0.5 mL/min/kg; bioavailability [4]: 63.5 ± 6.9%
"CCC(C)(C)C(=O)Oc1ccccc1C(=O)Nc1ncc([N+](=O)[O-])s1 [compound 8, 2-((5-Nitrothiazol-2-yl)carbamoyl)phenyl 2,2-Dimethylbutanoate]",1.4 ± 0.07 µM,6.2 µM,showed activity,–,improvement in activity relative to 1 [2]: 10 fold; MIC (S. cerevisiae Y187): > 100 µM; MIC (P. aeruginosa BAA 47 PA0): > 100 µM; MIC (S. aureus RN4220): > 50 µM; bactericidal activity against replicating M. tuberculosis (in words) [5]: rapidly bactericidal; kill of replicating M. tuberculosis ([5]; in 7 days at 10× MIC): > 4 log; MIC (E. coli DH5α): > 25 µM; MIC (B. subtilis Marburg): 1 µM
"Cc1cccc(C(=O)Nc2ncc([N+](=O)[O-])s2)c1O [compound 13, 2-Hydroxy-3-methyl-N-(5-nitrothiazol-2-yl)benzamide]",–,–,–,–,Vd [4]: 0.16 ± 0.012 L/kg; clearance [4]: 8.96 ± 0.51 mL/min/kg; bioavailability [4]: 72.5 ± 18.4%
"O=C(Nc1ncc([N+](=O)[O-])s1)c1ccccn1 [compound 19, N-(5-Nitrothiazol-2-yl)picolinamide]",2.4 ± 0.0071 µM,20 µM,improved activity,–,"susceptibility of M. smegmatis (in words) (M. smegmatis mc^2155): sensitive; susceptibility of S. cerevisiae (in words) (S. cerevisiae Y187): sensitive; MIC (S. cerevisiae Y187): 12.5 µM; MIC (P. aeruginosa BAA 47 PA0): > 100 µM; MIC (S. aureus RN4220): > 100 µM; bactericidal activity under nonreplicating conditions (in words) [6]: bactericidal activity; concentration at which bactericidal, nonreplicating M. tuberculosis [6]: ≤ 1.25 × MIC; bactericidal activity against replicating M. tuberculosis (in words) [5]: bactericidal; concentration at which bactericidal, replicating M. tuberculosis [5]: ≥ 5 times the MIC; MIC (E. coli DH5α): > 100 µM; MIC (B. subtilis Marburg): 3.1 µM"
"COc1ccnc(C(=O)Nc2ncc([N+](=O)[O-])s2)c1 [compound 20, 4-Methoxy-N-(5-nitrothiazol-2-yl)picolinamide]",5.6 ± 4.2 µM,11 µM,–,–,–
"COc1ccc(C(=O)Nc2ncc([N+](=O)[O-])s2)nc1 [compound 21, 5-Methoxy-N-(5-nitrothiazol-2-yl)picolinamide]",5.5 ± 2.1 µM,4.3 µM,–,–,–
"CCC(C)(C)C(=O)Oc1cccnc1C(=O)Nc1ncc([N+](=O)[O-])s1 [compound 23, 2-((5-Nitrothiazol-2-yl)carbamoyl)pyridin-3-yl 2,2-dimethylbutanoate]",12 ± 1 µM,21 µM,–,–,–
"COc1cccnc1C(=O)Nc1ncc([N+](=O)[O-])s1 [compound 24, 3-Methoxy-N-(5-nitrothiazol-2-yl)picolinamide]",> 20 µM,37 µM,inactive,–,–
"O=C(Nc1ncc([N+](=O)[O-])s1)c1ccc(N2CCOCC2)cn1 [compound 25, 5-Morpholino-N-(5-nitrothiazol-2-yl)picolinamide]",> 20 µM,11 µM,inactive,–,–
"O=C(Nc1ncc([N+](=O)[O-])s1)C1CCCCC1 [compound 28, N-(5-Nitrothiazol-2-yl)cyclohexanecarboxamide]",–,–,loss of activity,> 20 µM,Vd [4]: 0.68 ± 0.12 L/kg; clearance [4]: 69.8 ± 4.3 mL/min/kg; bioavailability [4]: 17.5 ± 4.2%; AUC [4]: 418 ± 96 ng·h/mL
"O=C(Nc1ccccc1)Nc1ncc([N+](=O)[O-])s1 [compound 37, 1-(5-Nitrothiazol-2-yl)-3-phenylurea]",–,–,comparable activity to the parent compound 1,17 ± 4.2 µM,"MIC (S. cerevisiae Y187): > 100 µM; MIC (P. aeruginosa BAA 47 PA0): > 100 µM; susceptibility of S. aureus (in words) (S. aureus RN4220): sensitive; MIC (S. aureus RN4220): 50 µM; bactericidal activity under nonreplicating conditions (in words) [6]: bactericidal activity; concentration at which bactericidal, nonreplicating M. tuberculosis [6]: ≤ 1.25 × MIC; bactericidal activity against replicating M. tuberculosis (in words) [5]: bactericidal activity; concentration at which bactericidal, replicating M. tuberculosis [5]: equivalent to the MIC; kill of replicating M. tuberculosis ([5]; in 21 days, at concentrations equivalent to the MIC): at least 3 logs; MIC (E. coli DH5α): > 100 µM; MIC (B. subtilis Marburg): 50 µM"
"CC(=O)Oc1ccccc1C(=O)Nc1nccs1 [compound 45, 2-(Thiazol-2-ylcarbamoyl)phenyl Acetate]",–,>50 µM,eliminated all activity,> 20 µM,–
"Cc1nc(NC(=O)c2ccccc2O)sc1[N+](=O)[O-] [compound 46, 2-Hydroxy-N-(4-methyl-5-nitrothiazol-2-yl)benzamide]",–,5.2 µM,inactive,> 20 µM,–
"Cc1cnc(NC(=O)c2ccccn2)s1 [compound 48, N-(5-Methylthiazol-2-yl)picolinamide]",–,12 µM,inactive,> 20 µM,–
"O=C(Nc1ncc(C(F)(F)F)s1)c1ccccn1 [compound 49, N-(5-(Trifluoromethyl)thiazol-2-yl)picolinamide]",–,0.8 µM,some activity,5.3 ± 0.2 µM,cytotoxicity (in words) (Vero cells): cytotoxicity
"Cc1nc(NC(=O)c2ccccn2)sc1[N+](=O)[O-] [compound 50, N-(4-Methyl-5-nitrothiazol-2-yl)picolinamide]",–,4.2 µM,some activity,1.5 ± 0.6 µM,cytotoxicity (in words) (Vero cells): cytotoxicity
"O=C(Nc1ncc(C(=O)O)s1)c1ccccn1 [compound 51, 2-(Picolinamido)thiazole-5-carboxylic Acid]",–,>50 µM,inactive,> 20 µM,–
"O=C(Nc1nc(-c2ccccn2)cs1)c1ccccn1 [compound 52, N-(4-(Pyridin-2-yl)thiazol-2-yl)picolinamide]",–,15 µM,inactive,> 20 µM,–
"O=C(Nc1nc(-c2ccccn2)c([N+](=O)[O-])s1)c1ccccn1 [compound 53, N-(5-Nitro-4-(pyridin-2-yl)thiazol-2-yl)picolinamide]",–,6.4 µM,some activity,8.5 ± 2.1 µM,cytotoxicity (in words) (Vero cells): cytotoxicity
"CO[C@H]1/C=C/O[C@@]2(C)Oc3c(C)c(O)c4c(O)c(c(/C=N/N5CCN(C)CC5)c(O)c4c3C2=O)NC(=O)/C(C)=C\C=C\[C@H](C)[C@H](O)[C@@H](C)[C@@H](O)[C@@H](C)[C@H](OC(C)=O)[C@@H]1C [rifampicin, reference compound]",0.004 µM,>50 µM,–,–,–
